Results: PMC7893792 (ACS Omega, 2021)

Legend:
rOat3 = biological target: T1, rOat3 (Rattus norvegicus, UniProt Q9R1U7); assay: 6-CF uptake by rOat3-expressing HEK293 cells; type: cell-based; details: for inhibition at 100 µM: HEK293, pH 7.4, read-out: Inhibition of rOat3-mediated 6-CF uptake
T1 sequence (Q9R1U7 1-536): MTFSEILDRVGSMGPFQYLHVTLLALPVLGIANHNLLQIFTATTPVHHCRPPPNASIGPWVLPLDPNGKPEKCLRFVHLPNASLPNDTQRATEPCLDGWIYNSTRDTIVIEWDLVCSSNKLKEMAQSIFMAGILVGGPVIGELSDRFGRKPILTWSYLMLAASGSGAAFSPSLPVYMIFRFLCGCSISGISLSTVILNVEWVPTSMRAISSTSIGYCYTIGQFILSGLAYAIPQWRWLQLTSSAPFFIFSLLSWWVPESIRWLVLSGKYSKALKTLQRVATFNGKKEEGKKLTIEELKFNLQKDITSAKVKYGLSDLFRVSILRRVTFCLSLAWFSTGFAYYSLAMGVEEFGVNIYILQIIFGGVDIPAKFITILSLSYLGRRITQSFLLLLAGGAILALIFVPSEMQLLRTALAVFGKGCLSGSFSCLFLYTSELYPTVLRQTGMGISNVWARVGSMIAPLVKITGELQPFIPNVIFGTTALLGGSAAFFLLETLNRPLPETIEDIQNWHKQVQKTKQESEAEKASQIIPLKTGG

rOat1 = biological target: T2, rOat1 (Rattus norvegicus, UniProt O35956); assay: 6-CF uptake by rOat1-expressing HEK293 cells; type: cell-based
T2 sequence (O35956 1-551): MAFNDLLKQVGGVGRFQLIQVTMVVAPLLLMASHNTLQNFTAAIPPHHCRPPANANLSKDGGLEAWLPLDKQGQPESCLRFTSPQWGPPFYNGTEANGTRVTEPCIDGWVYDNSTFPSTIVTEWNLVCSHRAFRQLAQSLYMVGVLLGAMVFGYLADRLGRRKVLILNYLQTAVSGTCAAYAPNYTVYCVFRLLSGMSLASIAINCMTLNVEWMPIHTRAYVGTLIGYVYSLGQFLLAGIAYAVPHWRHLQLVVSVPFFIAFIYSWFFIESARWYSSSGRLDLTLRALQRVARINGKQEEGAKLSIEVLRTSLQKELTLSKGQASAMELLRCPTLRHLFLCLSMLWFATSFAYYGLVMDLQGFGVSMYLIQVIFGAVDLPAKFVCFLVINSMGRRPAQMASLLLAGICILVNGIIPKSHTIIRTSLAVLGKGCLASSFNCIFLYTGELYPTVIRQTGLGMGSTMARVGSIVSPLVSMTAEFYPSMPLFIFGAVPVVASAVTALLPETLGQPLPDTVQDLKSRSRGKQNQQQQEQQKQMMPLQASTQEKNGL

[1] = Plasma concentration and urinary excretion of 6-CF in rats; type: in vivo; details: male, Wistar/ST, rat, iv, 1 mg/kg
Summary of the method: (§1)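 Male Wistar/ST rats (7 weeks) were anesthetized with ethyl carbamate/α-chloralose, with femoral artery, vein and bladder catheters. 5% mannitol iv bolus 2.5 mL/kg, then 0.03 mL/min infusion. After 20 min, 6-CF 1 mg/kg iv bolus ± test compound 60 mg/kg, saline vehicle. Plasma sampled 1–60 min, urine 0–60 min; fluorescence read-out. AUC0–60 by trapezoidal rule; CLr = 60-min urinary amount/AUC0–60; mean ± SD, 6–8 rats.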

hOAT1 [2] = biological target: T3, hOAT1 (Homo sapiens, UniProt Q4U2R8); details: cited from earlier work
T3 sequence (Q4U2R8 1-563): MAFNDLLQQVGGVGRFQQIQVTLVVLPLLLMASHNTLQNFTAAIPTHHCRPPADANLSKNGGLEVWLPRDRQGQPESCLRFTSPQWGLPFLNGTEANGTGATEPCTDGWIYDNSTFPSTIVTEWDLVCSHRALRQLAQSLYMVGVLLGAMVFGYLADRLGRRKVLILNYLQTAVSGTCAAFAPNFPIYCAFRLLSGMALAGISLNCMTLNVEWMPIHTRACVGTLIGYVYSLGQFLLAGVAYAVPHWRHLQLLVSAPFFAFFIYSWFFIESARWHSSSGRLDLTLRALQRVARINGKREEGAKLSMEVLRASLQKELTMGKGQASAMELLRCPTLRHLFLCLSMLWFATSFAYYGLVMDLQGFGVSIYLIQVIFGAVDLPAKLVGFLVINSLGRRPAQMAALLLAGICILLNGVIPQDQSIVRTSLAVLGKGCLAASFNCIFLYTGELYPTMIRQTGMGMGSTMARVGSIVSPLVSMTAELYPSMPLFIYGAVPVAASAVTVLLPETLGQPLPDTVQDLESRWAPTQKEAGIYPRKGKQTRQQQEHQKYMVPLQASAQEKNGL

hOAT3 [3] = biological target: T4, hOAT3 (Homo sapiens, UniProt Q8TCC7); details: cited from earlier work
T4 sequence (Q8TCC7 1-542): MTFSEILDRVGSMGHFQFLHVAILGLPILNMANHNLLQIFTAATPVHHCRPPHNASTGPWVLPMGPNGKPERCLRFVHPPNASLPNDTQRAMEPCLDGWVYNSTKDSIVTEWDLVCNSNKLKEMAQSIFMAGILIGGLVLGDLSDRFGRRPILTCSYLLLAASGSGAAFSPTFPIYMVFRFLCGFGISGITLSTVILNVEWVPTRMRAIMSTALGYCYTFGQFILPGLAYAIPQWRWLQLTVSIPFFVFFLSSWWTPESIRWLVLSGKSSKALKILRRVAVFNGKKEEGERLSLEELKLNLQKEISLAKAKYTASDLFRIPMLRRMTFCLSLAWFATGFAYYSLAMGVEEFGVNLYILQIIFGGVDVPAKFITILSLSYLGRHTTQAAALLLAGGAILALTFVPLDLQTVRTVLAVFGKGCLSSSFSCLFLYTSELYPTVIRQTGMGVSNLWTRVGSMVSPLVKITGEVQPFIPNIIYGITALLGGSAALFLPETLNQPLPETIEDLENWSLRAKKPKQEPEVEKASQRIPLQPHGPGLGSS

renal Oats = assay: Plasma concentration and urinary excretion of 6-CF in rats; type: in vivo; details: rat; for Decrease of the renal clearance (CLr) of 6-CF: vs control, probenecid 100 mg/kg, EGCG 60 mg/kg, 2% D-malate
Summary of the method: as §1

Renal parameters = type: in vivo; details: rat; for BUN / Ccr: iv probenecid 100 mg/kg, EGCG 60 mg/kg or 2% D-malate; for Change in blood urea nitrogen (BUN) / Change in creatinine clearance (Ccr): vs control, Dunnett's test
Summary of the method: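 Anesthetized, catheterized male Wistar/ST rats on iv 5% mannitol (2.5 mL/kg bolus, 0.03 mL/min infusion; ± 2% D-malate) received 6-CF 1 mg/kg iv alone or with reference inhibitor 100 mg/kg or test compound 60 mg/kg. BUN measured with a colorimetric urea kit; plasma and urine creatinine by kit. Ccr = urinary creatinine excretion rate ÷ plasma creatinine. One-way ANOVA, Dunnett's test vs control.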

hOAT3 [4] = biological target: T4, hOAT3; assay: 6-CF uptake by hOAT3-expressing HEK293 cells; type: cell-based; details: for inhibition at 100 µM: HEK293, pH 7.4, read-out: Inhibition of hOAT3-mediated 6-CF uptake
Summary of the method: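 After 10 min preincubation at 37 °C in Waymouth buffer pH 7.4, cells took up 1 μM 6-CF with test compound for 2 min, then ice-cold PBS wash, 1% SDS lysis, fluorescence. Vector uptake subtracted. Inhibition type: 6-CF 1–100 μM ± 0.1 mM test compound, Eadie–Hofstee plot; mean ± SE, n = 3–4.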

hOAT1 [5] = biological target: T3, hOAT1; assay: 6-CF uptake by hOAT1-expressing HEK293 cells; type: cell-based
hOAT1 [6] = biological target: T3, hOAT1; details: cited from earlier work; remark: listed apart in the source
mouse Oat3 = details: cited from earlier work
[7] = substrate: O=C(O)c1ccc(C(=O)O)c(-c2c3ccc(=O)cc-3oc3cc(O)ccc23)c1; assay: 6-CF uptake by rOat1-expressing HEK293 cells; type: cell-based, rat; details: other: HEK293-rOat1, 2 min, 37 °C, pH 7.4, 1-100 μM 6-CF
[8] = EGCG 60 mg/kg iv with 6-CF 1 mg/kg
[9] = compound 100 μM, 6-CF 1 μM, 2 min, 37 °C, pH 7.4

Molecule: O=C(O)c1ccc(C(=O)O)c(-c2c3ccc(=O)cc-3oc3cc(O)ccc23)c1 [6-CF, 6-carboxyfluorescein]
- Vmax of 6-CF uptake (rOat3; HEK293-rOat3, 2 min, 37 °C, pH 7.4): 35.3 ± 1.3 pmol/mg/2 min
- Vmax of 6-CF uptake (rOat1; HEK293-rOat1, 2 min, 37 °C, pH 7.4): 131 ± 3 pmol/mg/2 min
- CL renal ([1]; plasma and urine): 18.3 ± 6.8 mL/min/kg
- AUC(0-t) ([1]; plasma): 573 ng·h/mL
- Vmax of 6-CF transport (hOAT1 [2]): 125.1 ± 1.6 pmol/mg/2 min
- Km (hOAT1 [2]; read-out: Km of 6-CF transport): 6.94 ± 0.33 µM
- Vmax of 6-CF transport (hOAT3 [3]): 70.0 ± 3.2 pmol/mg/2 min
- Km (hOAT3 [3]; read-out: Km of 6-CF transport): 38.4 ± 4.2 µM

Molecule: O=C(O)C[C@@H](O)C(=O)O [D-malate]
- Decrease of the renal clearance (CLr) of 6-CF (renal Oats): ~4 fold
- BUN (Renal parameters): 11.4 ± 1.1 mg/dL
- Ccr (Renal parameters): 2.92 ± 0.66 mL/min/kg
- Change in blood urea nitrogen (BUN) (Renal parameters): no significant change
- Change in creatinine clearance (Ccr) (Renal parameters): no significant change

Molecule: O=C(O[C@@H]1Cc2c(O)cc(O)cc2O[C@@H]1c1cc(O)c(O)c(O)c1)c1cc(O)c(O)c(O)c1 [EGCG, (−)-epigallocatechin-3-gallate]
- Type of inhibition (hOAT3 [4]; hOAT3, Eadie-Hofstee plot): competitive inhibition
- Type of inhibition (rOat3; rOat3, Eadie-Hofstee plot): competitive inhibition
- Type of inhibition (hOAT1 [5]; hOAT1, Eadie-Hofstee plot): mixed-type inhibition
- Type of inhibition (rOat1; rOat1, Eadie-Hofstee plot): competitive inhibition
- Increase of 6-CF AUC0–60 (renal Oats; [8]): ~2.2 fold
- Increase of the plasma concentration of 6-CF at 60 min (renal Oats; [8]): ~8 fold
- Decrease of the renal clearance (CLr) of 6-CF (renal Oats): ~2.6 fold
- BUN (Renal parameters): 11.9 ± 1.3 mg/dL
- Ccr (Renal parameters): 2.58 ± 0.82 mL/min/kg
- Change in blood urea nitrogen (BUN) (Renal parameters): no significant change
- Change in creatinine clearance (Ccr) (Renal parameters): no significant change

Molecule: CC[N+](CC)(CC)CC [TEA, tetraethylammonium]
- Inhibition of hOAT3-mediated 6-CF uptake (hOAT3 [4]; [9]): no effects
- Inhibition of rOat3-mediated 6-CF uptake (rOat3; [9]): no effects
- Inhibition of hOAT1-mediated 6-CF uptake (hOAT1 [5]; [9]): no effects
- Inhibition of rOat1-mediated 6-CF uptake (rOat1; [9]): no effects

Molecule: Nc1ncnc2c1ncn2CCOCP(=O)(O)O [adefovir]
- Inhibitory effect, OAT1 compared with OAT3 (human) (hOAT1 [5]; 100 μM, hOAT1 vs hOAT3 plot): higher for OAT1 than those for OAT3
- Inhibitory effect, OAT1 compared with OAT3 (rat) (rOat1; 100 μM, rOat1 vs rOat3 plot): higher for OAT1 than those for OAT3

Molecule: O.Oc1cc(O)c2c(c1)O[C@H](c1ccc(O)c(O)c1)[C@@H](O)C2 [catechin]
- Interaction with hOAT1 (hOAT1 [6]): did not interact

Molecule: O=C(O[C@@H]1Cc2c(O)cc(O)cc2O[C@@H]1c1ccc(O)c(O)c1)c1cc(O)c(O)c(O)c1 [epicatechin gallate]
- Inhibition of mouse Oat3 (mouse Oat3): inhibit

Molecule: Oc1cc(O)c2c(c1)O[C@H](c1ccc(O)c(O)c1)[C@H](O)C2 [epicatechin]
- Interaction with hOAT1 (hOAT1 [6]): did not interact
- Inhibition of mouse Oat3 (mouse Oat3): inhibit

Molecule: CCCN(CCC)S(=O)(=O)c1ccc(C(=O)O)cc1 [probenecid]
- inhibition at 100 µM (hOAT3 [4]): > 80%
- inhibition at 100 µM (rOat3): > 80%
- Decrease of the renal clearance (CLr) of 6-CF (renal Oats): ~6 fold
- BUN (Renal parameters): 12.6 ± 0.7 mg/dL
- Ccr (Renal parameters): 2.51 ± 0.78 mL/min/kg
- Change in blood urea nitrogen (BUN) (Renal parameters): no significant change
- Change in creatinine clearance (Ccr) (Renal parameters): no significant change

Molecule: CCCCC[C@H](O)/C=C/[C@H]1[C@H](O)CC(=O)[C@@H]1C/C=C\CCCC(=O)O [prostaglandin E2]
- inhibition at 100 µM (hOAT3 [4]): > 80%
- inhibition at 100 µM (rOat3): > 80%

B1: rOat1 (Rattus norvegicus) (protein)
chain: MAFNDLLKQVGGVGRFQLIQVTMVVAPLLLMASHNTLQNFTAAIPPHHCRPPANANLSKDGGLEAWLPLDKQGQPESCLRFTSPQWGPPFYNGTEANGTRVTEPCIDGWVYDNSTFPSTIVTEWNLVCSHRAFRQLAQSLYMVGVLLGAMVFGYLADRLGRRKVLILNYLQTAVSGTCAAYAPNYTVYCVFRLLSGMSLASIAINCMTLNVEWMPIHTRAYVGTLIGYVYSLGQFLLAGIAYAVPHWRHLQLVVSVPFFIAFIYSWFFIESARWYSSSGRLDLTLRALQRVARINGKQEEGAKLSIEVLRTSLQKELTLSKGQASAMELLRCPTLRHLFLCLSMLWFATSFAYYGLVMDLQGFGVSMYLIQVIFGAVDLPAKFVCFLVINSMGRRPAQMASLLLAGICILVNGIIPKSHTIIRTSLAVLGKGCLASSFNCIFLYTGELYPTVIRQTGLGMGSTMARVGSIVSPLVSMTAEFYPSMPLFIFGAVPVVASAVTALLPETLGQPLPDTVQDLKSRSRGKQNQQQQEQQKQMMPLQASTQEKNGL
- Km [7]: 6.68 ± 0.62 µM
